Results of several laboratories.
Compare with care: the assays were run in different laboratories.
Cell line: MRC5
Effect on: cell growth or viability

SMILES	method	time	IC50
O=C(/C=C/C=C/c1ccc2c(c1)OCO2)N1CCCCC1	SRB		136 µM
COc1ccc(C(=O)O[C@@H]2CN3Cc4c(cc5c(c4OC)OCO5)[C@@]24C=C[C@H](OC)C[C@@H]34)cc1	WST-1		> 10 µM
Oc1ccccc1-c1n[nH]c(-c2ccccc2O)n1	MTT	72 h	> 100 µM
COc1cc2ccc(=O)oc2cc1OC	MTT	72 h	> 100 µM
COc1c2c(cc3c1OCO3)[C@]13C=C[C@H](OC)C[C@H]1N(C2)C[C@H]3OC(=O)c1cccc(C)c1	WST-1		> 10 µM
CC(=O)O[C@H]1C(=O)[C@@]2(C)[C@H]([C@H](OC(=O)c3ccccc3)[C@]3(O)C[C@H](OC(=O)[C@H](O)[C@@H](NC(=O)c4ccccc4)c4ccccc4)C(C)=C1C3(C)C)[C@]1(OC(C)=O)CO[C@@H]1C[C@@H]2O	SRB		0.0141 µM
O=C([O-])c1ccc(-n2nc(-c3ccccc3O)nc2-c2ccccc2[O-])cc1.O=C([O-])c1ccc(-n2nc(-c3ccccc3O)nc2-c2ccccc2[O-])cc1.[Ti+4]	MTT	72 h	25 µM
CC(C)=CCC/C(C)=C/COc1ccc2ccc(=O)oc2c1	MTT	72 h	> 100 µM
CCCCC/C=C/C(=O)CCc1ccc(O)c(OC)c1	SRB		18.5 µM
COc1cccc(C(=O)O[C@@H]2CN3Cc4c(cc5c(c4OC)OCO5)[C@@]24C=C[C@H](OC)C[C@@H]34)c1	WST-1		> 10 µM
